Laboratory results: the EternaBench riboswitch data

Test system: MS2 coat protein
Test: apparent Kd, MS2 coat protein; higher = weaker binding; RNA-MaP array; FMN 200 µM where present
Outline: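 The titrant was SNAP-549-labelled MS2 coat protein, run from 0.7 or 1.5 nM in doubling steps to 3 µM. It was applied to designs transcribed by stalled E. coli RNA polymerase on Illumina sequencing-chip clusters, without ligand first and then with constant ligand, in 100 mM Tris-HCl pH 7.5, 80 mM KCl, 4 mM MgCl2, BSA, DTT, yeast tRNA and Tween-20. The apparent Kd is the median of filtered per-cluster binding-curve fits, with green signal normalised to red-channel RNA signal and control-cluster median Fmax.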

[1] = designed as: OFF switch for flavin mononucleotide, no ligand
[2] = ligand present: flavin mononucleotide, designed as: OFF switch for flavin mononucleotide
[3] = designed as: ON switch for flavin mononucleotide, no ligand
[4] = ligand present: flavin mononucleotide, designed as: ON switch for flavin mononucleotide

Row | Sequence | apparent Kd [1] [nM] | apparent Kd [2] [nM] | apparent Kd [3] [nM] | apparent Kd [4] [nM]
1 | ACAAGAGCGGAAGGAUAUUUUACAUGAGGAUCACCCAUGUAAUAAAUGAGGAUCACGGAUGUAGUAAAGAAGGUCCGGAUAAGA | 26.1 | 32.8 |  | 
2 | UUGUUAUAUGUAGGAUAUGCAUAUUAUUAUUAUGCAGAAGGACAUGAGGAUCACCCAUGUGUAUUAUUAUUAUAUAUUAUAUAU | 23.2 | 33.2 |  | 
3 | CGAUAGGACAGAGGAUAUACACAUGAGGAUCACCCAUGUGAUUACAACGCGAAAGCUCCAAACAUGUAGAAGGCUGUCCUAUCG | 18.1 | 21.1 |  | 
4 | GGUUGGCGAGGAUAUACAUGAGGAUCACCCAUGUGGUCCUGUGGCUGAUCUUGCCUUUGUAGAAGGCGCGGGUC | 49.4 | 45.3 |  | 
5 | GAAAGGGCAGGAUAUGCAUGUUGGCAAAAUUCUCAGCAAGAACAUGAGGAUCACCCAUGUAGAAGGGCCAACGG | 42.3 | 59.9 |  | 
6 | GCCUUACCGGUCAGGAUAUACAUUUGUUACUCUUUGUAGAAGGGACAUGAGGAUCACCCAUGUACAUUACAUUC | 19.1 | 19.2 |  | 
7 | GUAUCAUACCAAGGAUAUUUAGGACUUGGAUAGACAUGAGGAUCACCCAUGUGGCGUUAGUCACGGGAGAAGGUGGUAUGAUAC |  |  | 103 | 20.7
8 | GCUGCAUGCAGAGGAUAUAUAACAUGAGGAUCACCCAUGUUAAUAAUAUGGAUAAACCAGAUAGUAUAGAAGGCUGCAUGCAGC | 19.5 | 23.8 |  | 
9 | UUAAAUCAUGUAGGAUAUGCAUGGCGAAGCUACGCAGAAGGACAUGAGGAUCACCCAUGUUAUAGCUACCGAUAAAGGUGGCAA | 84.3 | 214 |  | 
10 | CGGUCACAUGAGGAUCACCCAUGUACCUACCCGAUGAAGUCGCAGGAUAUCCAUUACUUUACGUAGGAGAAGGGUGACGCUCGC |  |  | 49.7 | 79.3
11 | GUAGCUAUCGGAGGAUAUUCAUACCGGAUACGGACAUGAGGAUCACCCAUGUGCCGAAAGGCUUGGGAGAAGGCCGAUAGCUAC |  |  | 108 | 16.9
12 | AAUUAGGUCACAGGAUAUACUACAUCCAAUGCAGUAGAAGGGUGACACAUUCUGUGCAGACAUGAGGAUCACCCAUGUAACCAC |  |  | 11.6 | 6.39
13 | AGUUAAUGCACAUGAGGAUCACCCAUGUCACUUUAUAGAAGACAGGAUAUGCAUGCCAUCAAUGUGCAGAAGGGUCAUCACCGA |  |  | 81 | 195
14 | CUCCGGCGUGUAGGAUAUGGAUCCGAUUAGGAUCCAGAAGGACAUGAGGAUCACCCAUGUACAUGUAAACAGUCAUCACCGGAA | 7.61 | 18.8 |  | 
15 | GCACGGCAUGUAGGAUAUCGAGCGCCGGGCGCUCGAGAAGGACAUGAGGAUCACCCAUGUACUCUCAGUGAGAGAGUGCUGUGC | 18.7 | 31.8 |  | 
16 | GUCGGAAACGACAAAAGUAUGGAUCCAGAAGGCAUGAAACAUGAGGAUCACCCAUGUCAAAGACAUGAGGAUAUGGAUCCAUAC |  |  | 4.06 | 3.19
17 | CUUUUGUGAGGAUAUCAGUAGUAAAUAAAUAAAAUUACUUCUGAGAAGGCACAUGAGGAUCACCCAUGUUCCUC | 34.1 | 251 |  | 
18 | AGCUGGAGAGGAUAUACGUGAGUGAUAAAAGUCUGAUAACUACAUGAGGAUCACCCAUGUAGAAGGCUCUGGCA | 66.2 | 19.4 |  | 
19 | GCCAUCGCAUGAGGAUAUGGUCACGUUUCGUGACCAGAAGGCAUGUCAAUAGACAUGAGGAUCACCCAUGUAGUUAAGAUGGCA |  |  | 680 | 59.8
20 | AAACACAGACAUGAGGAUCACCCAUGUUAUGAAGAUACUGGGAGAAGGGCGAUUGCAAAGCAAUCGCAGGAUAUUCGUAUUGUG |  |  | 31.2 | 11
21 | GAGUGACAUGAGGAUCACCCAUGUGAGGAUAUCGGACGGACCUUGUUAGCUUCCGCCGCGAGAAGGCACAUCGG | 208 | 34.5 |  | 
22 | GGAUCCUUCACAGGAUAUGCUGGACUUUGUCCAGCAGAAGGGUGAACAUGAGGAUCACCCAUGUAUUGGAUCCAUAUAUUUAAU |  |  | 897 | 56.1
23 | GAUUAACAUGAGGAUCACCCAUGUGAGGAUAUGGACUGGCUCACUUUCCGAUUCGGGUCUAGAAGGCGCAUCUU | 33.5 | 33.2 |  | 
24 | CCAUAACUGUGAGGAUAUUGUUGCGUUUAGUGACGAGAAGGCAUUCAUGUGAUAUAUACAUACAUGAGGAUCACCCAUGUUGUA |  |  | 31 | 25.5
25 | GCCAUCGCAUGAGGAUAUGCUCCCGUUUCGGGAGCAGAAGGCAUGUCACAAGACAUGAGGAUCACCCAUGUAGUUAUGAUGGCA |  |  | 221 | 8.6
26 | GGGUACAUCGGAGGAUAUCAUGUAAAUACAUGAGGAUCACCCAUGUCGAUGCAGACAUCGGAGAUUGAGAAGGCCGAUGUACCG |  |  | 974 | 78.4
27 | CACGGAUAGUAGAAGGGUGACAUGAGGAUCACCCAUGUACUUAUGUAGGUAUUACUAUAUAAUUCACAGGAUAUACUAUCCGUG |  |  | 794 | 90.3
28 | GGAAAUCAUGUAGGAUAUGCAUGGCGAAGCUACGCAGAAGGACAUGAGGAUCACCCAUGUUAAAGCUACCGAGUUCGGUGGCAA | 180 | 148 |  | 

Row | Sequence | apparent Kd [1] [nM] | apparent Kd [2] [nM] | apparent Kd [3] [nM] | apparent Kd [4] [nM]
29 | UUGGAUAUCACAGGAUAUGCUAAGGAUACCUUAGCAGAAGGGUGAUCCAUCCUAUGGCUGUACAUGAGGAUCACCCAUGUGUCA |  |  | 246 | 73.6
30 | CGACAGUACACAGGAUAUCCUCGACUUUGUCGAGGAGAAGGGUGUAAACAUGAGGAUCACCCAUGUAUACUGUCGAAAUAUAAU |  |  | 350 | 38.7
31 | GAAUAAUUGAUCCAUUUUUAAAACAUGAGGAUCACCCAUGUGCAGGAUAUCGUGAGAGUUAAAUACGAGAAGGGCAAGAACUGU | 123 | 173 |  | 
32 | AGCAUGUGAGGAUAUGUGACCCUCGUCCGAAGGAUGAGGGAAUAGAAGGCACAUGAGGAUCACCCAUGUGAUGA | 54.1 | 156 |  | 
33 | UAGAAGUCAGGAUAUGCAUGGCGGGACUUGCGUCGUGGCGUGCAGAAGGGACAUGAGGAUCACCCAUGUGGAGC | 116 | 169 |  | 
34 | GGUGCACAUGAGAAGGCGAUCAUGAAACAUGAUCGAGGAUAUCAUGUAAACAUGAGGAUCACCCAUGUAUGGGAAAAGUGCACC |  |  | 114 | 10.9
35 | AGAUAACAUGAGGAUCACCCAUGUGAGGAUAUUUACCCAAGAGCUUCGGCUCUCAGGUGGAGAAGGCACGUUGA | 51.3 | 76.8 |  | 
36 | GUCAGCUCGUGAGGAUAUACAACACUGCUUCGGCAGUGUAUUAAGAUCACAUGAGGAUCACCCAUGUAGAAGGCACCAGCUGAU | 16.3 | 215 |  | 
37 | AGACAGAUCGAGAAGGGAACAUGAGGAUCACCCAUGUGGAAGACUUGAUGUUCAGGAUAUCGAAAGCCUGAGUUAGAUGAAUUG | 26.5 | 115 |  | 
38 | GUCCCGAGGGAGAAGGGCUAGGAGGUCCAGCUUAUGUGUGUUGCAACAUGAGGAUCACCCAUGUAGCAGGAUAUCCCUUGUACA | 52.2 | 219 |  | 
39 | UUUUAUUAGUAAGGAUAUACUAGCGAUGAGCUUGUAGAAGGUACAGUCUUAUGUAUAACAUGUUAACAUGAGGAUCACCCAUGU |  |  | 38.6 | 22.4
40 | GCUAGGAGUGUGAGGAUAUGCUGAACCUUGGUUCAGCAGAAGGCACAUGAGGAUCACCCAUGUGAAGACCUAGC | 25.7 | 149 |  | 
41 | UUCGCUAAGGUGUAGCGAGACUUGCAAGAAGGGUGAAGAACAUGAGGAUCACCCAUGUAAUCCUUACAGGAUAUUGCUUGACGA |  |  | 273 | 33.1
42 | GUCUUACAUGAGGAUCACCCAUGUGAGGAUAUAUGUGGUGUUGAGAAAUUGGUGUUGUAUAGAAGGCGCGUGAU | 25.5 | 24.8 |  | 
43 | AAAGAAGCACUUGGAACCGGACAAUGAGAAGGCCACGCACAUGAGGAUCACCCAUGUAAAGCUAUGGAGGAUAUCAUGAUGGAU |  |  | 46.4 | 6.73
44 | GGAUAGGACAGAGGAUAUACGUGCUAGAGAUACUAGCAAAAUUUCCUCACAUGAGGAUCACCCAUGUAGAAGGCUAUCCUAUCG | 6.34 | 31.9 |  | 
45 | UCAUUUCAGUAAGGAUAUUAAAACAUGACGAUACAUGAGGAUCACCCAUGUUAAGAAGGUACUAAUACAUAUAAUGCAAUGUUC | 16 | 15 |  | 
46 | UCUCGGAGCAGAGGAUAUUACAUGAGGAUCACCCAUGUAUGAACCAAUAGCUGGAAACAGCAAUGUAAGAAGGCUGCUCCGACA | 12.4 | 169 |  | 
47 | UGAUUGCGUGUUAGGAUAUGGUUUGGUGUUUCGGGCUAGAAGGGACAUGAGGAUCACCCAUGUAACUGGCGGGU | 54.9 | 67.7 |  | 
48 | UUCAAGUUGCGAGGAUAUCGUGUUAACAUGAGGAUCACCCAUGUAAAGGUUUAUUAAAUAAUCUUCGAGAAGGCGCUUAAUGUA |  |  | 24.1 | 20.8
49 | AGUGACGACACAGGAUAUGCUGGACUUUGUCCAGCAGAAGGGUGUUAACAUGAGGAUCACCCAUGUAUCGUCACCAAAUUUAAU |  |  | 628 | 34.1
50 | UGGUACAUGGGAGGAUAUCCUCAAACAUGAGGAUCACCCAUGUAAAAUUAUAAGCCGAAAGGCAUGGAGAAGGCCCAUGUACCU |  |  | 119 | 17
51 | GCGUACAUAUCAGGAUAUCAUUGAAUGGAUUAACUCAGUGAAUACAUGAGGAUCACCCAUGUGCUUGAGAAGGGAUUACUACGC | 14.7 | 69.9 |  | 
52 | UCGUAUAUACAAGGAUAUCAAUUAUUGCUAAAUACAACAUGAGGAUCACCCAUGUAACUAUGGAGUGAGAAGGUGUAAUGACUU |  |  | 740 | 603
53 | AGAUCCGCAGGAUAUGUCAAUUUACACAUGAGGAUCACCCAUGUGCCUUGUGUCAGCUUGAUAGAAGGGCGGACUA | 330 | 575 |  | 
54 | UGCUGUGUCAGAGGAUAUACAUCAAUAAUCCAUUGCAAAUAGCGAUGGACAUGAGGAUCACCCAUGUAGAAGGCUGUCACAGCA | 111 | 384 |  | 
55 | AAGAUGUCAGGAUAUGCUGCUCGUCACUUGCGUGAUGAGUAGCAGAAGGGACAUGAGGAUCACCCAUGUAAAGA | 154 | 244 |  | 
